Measured values as given in ChEMBL document CHEMBL1123566, “Synthesis and cardiac electrophysiological activity of 2- and 3-[(substituted phenyl)alkyl]quinuclidines. Structure-activity relationships” (1987).
Where “and” joins values, the source holds several entries; their conditions need not be identical. Identical values can stand only once.

What was measured:
Canis familiaris [1] = species on record: Canis familiaris; assay: In vitro electrophysiological evaluation in canine cardiac Purkinje fibres reported as percent change Vmax concentration range of 1-100 uM; type: functional; conditions: Canis lupus familiaris; Purkinje fiber
Method in brief: (§1)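 Canine cardiac Purkinje fibers, intracellular recording, paced at a basic cycle length of 1 s. APD95 and Vmax are recorded together across cumulative concentrations. Compound is a 10 mM aqueous stock diluted into Tyrode's solution. Each fiber is used once as its own control. Readouts are percent change from control at 10 μM, and the maximum change with the concentration where it occurred.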

Canis familiaris [2] = species on record: Canis familiaris; assay: In vitro electrophysiological evaluation in canine cardiac Purkinje fibres reported as percent change Vmax concentration range of 0.01-100 uM; […]; type: functional; conditions: Canis lupus familiaris; Purkinje fiber; method in brief: as §1
Canis familiaris [3] = species on record: Canis familiaris; assay: In vitro electrophysiological evaluation in canine cardiac ventricular muscle reported as maximum % change for conduction time(CT) at 0.1-100 uM concentration range; type: functional, Canis lupus familiaris, Muscle tissue
Method in brief: (§2)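 Canine right ventricle and papillary muscle strips in oxygenated Tyrode's solution, fitted with stimulating and recording electrodes. The extra-stimulus conduction-interval method was adapted for in vitro use. FRP and CT were read from a conduction-interval curve before and after various compound concentrations, and expressed as percent change from control. Compounds were taken from 10 mM deionized-water stock into Tyrode's. Each strip was used once as its own control.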

Canis familiaris [4] = species on record: Canis familiaris; assay: In vitro electrophysiological evaluation in canine cardiac Purkinje fibres reported as maximum percent change Vmax concentration range of 1-100 uM; type: functional; conditions: Canis lupus familiaris; Purkinje fiber; method in brief: as §1
Canis familiaris [5] = assay: Left ventricular refractory period was determined by intraduodenal administration of two dosages (high/low) of 10 g/kg of compound in anesthetized dogs. Value was reported for experiment 3; type: functional, Canis lupus familiaris, Cardiac ventricle; conditions: in the assay text read “10 mg/kg” for “10 g/kg”
Method in brief: (§3)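 Anesthetized dogs, usually given two intraduodenal doses, with the second dose cumulative (low/high). Left ventricular FRP and CT were determined at 15, 30 and 45 min after dosing. HR and BP were measured during nonpacing intervals. Values are % change from control at low/high dose, for individual animals. The vehicle-stability set used 5% dextrose in water/tragacanth (n = 8).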

Canis familiaris [6] = assay: Heart rate was determined by intraduodenal administration of two dosages of 3 mg/kg of (high dose) compound in anesthetized dogs. Value was reported for experiment 3; type: functional, Canis lupus familiaris
Method in brief: (§4)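 Anesthetized dogs given the compound intraduodenally, generally as two doses with the second a cumulative total (low/high). FRP and CT measured at 15, 30 and 45 min after dosing. HR and BP taken during nonpacing intervals. Values are percent change from control per animal. Activity criterion is FRP or CT prolonged ≥12%. Vehicle: 5% dextrose in water/tragacanth.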

Canis familiaris [7] = species on record: Canis familiaris; assay: In vitro electrophysiological evaluation in canine cardiac Purkinje fibres reported as maximum percent change Vmax concentration range of 0.1-10 uM; type: functional; conditions: Canis lupus familiaris; Purkinje fiber; method in brief: as §1
Canis familiaris [8] = species on record: Canis familiaris; assay: In vitro electrophysiological evaluation in canine cardiac Purkinje fibres reported as percent change Vmax concentration range of 0.1-100 uM; Minimal (<IO%increase or a decrease in CT); type: functional; conditions: Canis lupus familiaris; Purkinje fiber
Method in brief: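 Canine cardiac Purkinje fibres, intracellular microelectrode recording, paced at a basic cycle length of 1 s. APD95 and Vmax read simultaneously. Compound: 10 mM stock in deionized water, diluted into Tyrode's solution, tested over the stated concentration range. Each fibre used once as its own control. Result is % change from control, given at 10 µM or as the maximum with its concentration. M = <10% decrease or an increase in Vmax.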

Canis familiaris [9] = species on record: Canis familiaris; assay: In vitro electrophysiological evaluation in canine cardiac ventricular muscle reported as maximum % change for functional refractory period (FRP) at 0.1-100 uM concentration range; set-up: species or system Canis lupus familiaris, Muscle tissue
Canis familiaris [10] = assay: Mean arterial blood pressure was determined by intraduodenal administration of two dosages of 10 mg/kg of (high dose) compound in anesthetized dogs. Value was reported for experiment 3; type: functional, Canis lupus familiaris; method in brief: as §3
Canis familiaris [11] = species on record: Canis familiaris; assay: In vitro electrophysiological activity in canine cardiac Purkinje fibres given as maximum % change for action potential duration at 0.1-100 uM concentration; type: functional, Canis lupus familiaris, Purkinje fiber
Method in brief: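 Canine cardiac Purkinje fibres, intracellular recording at 1 s basic cycle length, over cumulative concentration ranges. Compound 10 mM stock in deionized water diluted into Tyrode's. Each fibre used once as its own control. Value is the maximum % change from control in APD at 95% repolarization, with the concentration where it occurred; both values given if a biphasic response (>20% reversal) occurred.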

Canis familiaris [12] = assay: Conduction time was determined by intraduodenal administration of two dosages of 1 mg/kg (low dose) of compound in anesthetized dogs. Value was reported for experiment 3; type: functional, Canis lupus familiaris; method in brief: as §4
Canis familiaris [13] = species on record: Canis familiaris; assay: In vitro electrophysiological evaluation in canine cardiac Purkinje fibres reported as % change for action potential duration at 0.01-100 uM concentration range; type: functional, Canis lupus familiaris, Purkinje fiber; method in brief: as §1
Canis familiaris [14] = species on record: Canis familiaris; assay: In vitro electrophysiological evaluation in canine cardiac ventricular muscle reported as maximum % change for conduction time(CT) at 0.1-100 uM concentration range; Minimal (<IO%increase or a decrease in CT); type: functional, Canis lupus familiaris, Muscle tissue; method in brief: as §2
Canis familiaris [15] = species on record: Canis familiaris; assay: In vitro electrophysiological activity in canine cardiac Purkinje fibres given as maximum % change for action potential duration at 0.01-100 uM concentration; type: functional, Canis lupus familiaris, Purkinje fiber; method in brief: as §1
Canis familiaris [16] = assay: Mean arterial blood pressure was determined by intraduodenal administration of two dosages of 3 mg/kg of (high dose) compound in anesthetized dogs. Value was reported for experiment 2; type: functional, Canis lupus familiaris; method in brief: as §3
Canis familiaris [17] = assay: Left ventricular refractory period was determined by intraduodenal administration of two dosages of 3 mg/kg of (high dose) compound in anesthetized dogs. Value was reported for experiment 2; type: functional, Canis lupus familiaris, Cardiac ventricle; method in brief: as §3
Canis familiaris [18] = species on record: Canis familiaris; assay: In vitro electrophysiological evaluation in canine cardiac Purkinje fibres reported as percent change Vmax concentration range of 0.1-10 uM; type: functional; conditions: Canis lupus familiaris; Purkinje fiber; method in brief: as §1
Canis familiaris [19] = assay: Conduction time was determined by intraduodenal administration of two dosages of 3 mg/kg (high dose) of compound in anesthetized dogs. Value was reported for experiment 3; type: functional, Canis lupus familiaris; method in brief: as §4
Canis familiaris [20] = assay: Left ventricular refractory period was determined by intraduodenal administration of two dosages of 1 mg/kg of (low dose) compound in anesthetized dogs. Value was reported for experiment 2; type: functional, Canis lupus familiaris, Cardiac ventricle; method in brief: as §3
Canis familiaris [21] = species on record: Canis familiaris; assay: In vitro electrophysiological evaluation in canine cardiac ventricular muscle reported as % change for the functional refractory period (FRP) concentration range of 0.1-100 uM; set-up: species or system Canis lupus familiaris, Muscle tissue
Method in brief: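 Canine right ventricular/papillary muscle strips in oxygenated Tyrode's, extracellular extra-stimulus conduction-interval method. FRP and CT are read from conduction-interval curves before and during rising concentrations. Compound is a 10 mM aqueous stock diluted into Tyrode's. Each strip is used once as its own control. Readouts are percent change from control at 10 μM, plus the maximum change with its concentration.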

Canis familiaris [22] = assay: Mean arterial blood pressure was determined by intraduodenal administration of two dosages of 3 mg/kg of (low dose) compound in anesthetized dogs. Value was reported for experiment 1; type: functional, Canis lupus familiaris
Method in brief: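 Anesthetized dogs received two intraduodenal doses, the second cumulative (low dose/high dose). Left ventricular FRP and CT were measured 15, 30 and 45 min after dosing. Heart rate and mean blood pressure were taken during nonpacing intervals. Values are percent change from control. The vehicle was 5% dextrose in water/tragacanth. Activity was defined as ≥12% prolongation of FRP or CT.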

Canis familiaris [23] = species on record: Canis familiaris; assay: In vitro electrophysiological evaluation in canine cardiac Purkinje fibres reported as maximum percent change Vmax concentration range of 0.01-100 uM; […]; type: functional; conditions: Canis lupus familiaris; Purkinje fiber; method in brief: as §1
Canis familiaris [24] = assay: Conduction time was determined by intraduodenal administration of two dosages of 10 mg/kg (high dose) of compound in anesthetized dogs. Value was reported for experiment 3; type: functional, Canis lupus familiaris; method in brief: as §4
Canis familiaris [25] = assay: Heart rate was determined by intraduodenal administration of two dosages of 1 mg/kg of (low dose) compound in anesthetized dogs. Value was reported for experiment 3; type: functional, Canis lupus familiaris; method in brief: as §4

In the case of `CCCCCCC[N+](CC)(CC)CCCCc1ccc(Cl)cc1.O=P([O-])(O)O` [CLOFILIUM PHOSPHATE], the Vmax (Canis familiaris [1]) was -50% and -49%, the Vmax (Canis familiaris [2]) was under 10% and the CT (Canis familiaris [3]) was 19%. The Vmax (Canis familiaris [4]) was -69% and -65%, the L (Canis familiaris [5]) was 23% and the HR (Canis familiaris [6]) was -7%. For the same compound, the Vmax (Canis familiaris [7]) was -11%, the Vmax (Canis familiaris [8]) was under 10% and the FRP (Canis familiaris [9]) was -3% and 14% and 7%. The Mean blood pressure (Canis familiaris [10]) was 4%, the APD95 (Canis familiaris [11]) was 52% and 46% and the CT (Canis familiaris [12]) was 0%. The APD95 (Canis familiaris [13]) was 27% and 55%, the CT (Canis familiaris [14]) was under 10% and the APD95 (Canis familiaris [15]) was 27% and 55%. The Mean blood pressure (Canis familiaris [16]) was -14%, the “LV FRP” value (Canis familiaris [17]) was 2% and the Vmax (Canis familiaris [18]) was -11%. For the same compound, the CT (Canis familiaris [19]) was -7%, the “LV FRP” value (Canis familiaris [20]) was -1% and the “FRP at 10microM” value (Canis familiaris [21]) was -3%. It also gave a Mean blood pressure (Canis familiaris [22]) of -7%, a Vmax (Canis familiaris [23]) of under 10% and a CT (Canis familiaris [24]) of -11%. For the same compound, the HR (Canis familiaris [25]) was -2%.
